Paper PMC4186986 (Acta Pharmacologica Sinica, 2014)

Experiments:
Assay type in all cases: cell-based
[1] = system: cyclin A, cyclin E, CDK2 in MDA-MB-231 cells; assay: Western blot of cell cycle regulatory proteins; conditions: MDA-MB-231, 48 h; compounds together with 1 nmol/L E2
Outline: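 MDA-MB-231 cells in DMEM/F12 with 10% charcoal-stripped FBS, seeded at 2×10^5 cells/well, treated 48 h with 1 nmol/L E2 plus test compound at several concentrations. Run on 12% SDS-PAGE, transferred to PVDF, probed overnight at 4 °C for cyclin A, cyclin E and CDK2, with ECL detection. GAPDH served as loading control; three independent experiments.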

MDA-MB-231 cells = assay: MTT anti-proliferation assay, MDA-MB-231; conditions: Homo sapiens, MDA-MB-231, 48 h, read-out: MDA-MB-231 inhibition (%)
Outline: (§1)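 MCF-7 or MDA-MB-231 cells seeded at 10^5 cells/mL in phenol red-free DMEM/F12 with 10% charcoal-stripped FBS. Exposed to test compound at 0.01–100 μmol/L for 48 h (37 °C, 5% CO2), then MTT (5 mg/mL stock) for 4 h. Formazan dissolved in DMSO; absorbance read at 570 nm. Inhibition taken relative to DMSO-treated cells set as 100% viability; single-point values at 100 μmol/L final.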

MCF-7 cells = assay: MTT anti-proliferation assay, MCF-7; conditions: Homo sapiens, MCF7, 48 h, read-out: MCF-7 inhibition (%)
Outline: as §1

| SMILES | expression level of CDK2 [1] | expression level of cyclin A [1] | expression level of cyclin E [1] | inhibition at 100 µM (MDA-MB-231 cells) [%] | inhibition at 100 µM (MCF-7 cells) [%] |
| --- | --- | --- | --- | --- | --- |
| C[C@]12CC[C@@H]3c4ccc(O)cc4CC[C@H]3[C@@H]1CC[C@@H]2O [Estradiol, 17β-estrodial] | increased the expression | increased the expression | increased the expression | – | – |
| CC/C(=C(\c1ccccc1)c1ccc(OCCN(C)C)cc1)c1ccccc1 [Tamoxifen] | – | – | – | 80.5 | 93.3 |
